Data published in ChEMBL document CHEMBL1134841, “Antimalarial alkoxylated and hydroxylated chalcones [corrected]: structure-activity relationship analysis” (J Med Chem, 2001).

Assays:
[1] = Ratio of average life span of compound-treated mice (100 mg/kg, ip, 3 days) to that of mice treated with chloroquine (T/C-CQ); assay type: functional
Outline: (§1)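 Swiss albino mice (male, 4 weeks, ~25 g) inoculated ip with 10^7 P. berghei ANKA parasitized erythrocytes (day 0). Test compound 100 mg/kg/day ip in DMSO, days 1–3, three mice per compound. Control infected groups: DMSO or 4'-butoxy-2,4-dimethoxychalcone (100 mg/kg in DMSO, ip, days 1–3), or chloroquine (52 mg/kg ip in 0.5% Tween buffer pH 7.4, day 1). Survival followed; ratio of mean life spans.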

Mus musculus [2] = assay: Ratio of average life span of compound-treated mice (100 mg/kg, ip, 3 days) to that of mice receiving DMSO (T/C-untreated); assay type: functional; outline: as §1
Plasmodium falciparum = assay: Inhibition of [3H]hypoxanthine incorporation in Plasmodium falciparum K1; assay type: functional, organism-based; details: Plasmodium falciparum, 48 h
Outline: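 K1 (chloroquine-resistant) parasites cultured in RPMI-1640 with 5% sodium bicarbonate and 10% type O human serum. DMSO stocks were serially diluted 10-fold in medium, covering a 10^6-fold range. Infected erythrocytes at 1–2% parasitemia and 1.5% hematocrit were incubated at 37 °C in a candle jar for 24 h. [3H]hypoxanthine was then added for a further 24 h, cells harvested and scintillation counted. IC50 from nonlinear logistic fit versus untreated control.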

Mus musculus [3] = assay: Ratio of average life span of compound-treated mice (100 mg/kg, ip, 3 days) to that of mice treated with 4''-butoxy-2,4-dimethoxychalcone (comp.41); assay type: functional; outline: as §1

Row | Structure (SMILES) | T/C-CQ [1] | T/C untreated (Mus musculus [2]) | IC50 (Plasmodium falciparum) | T/C 41 (Mus musculus [3])
1 | COc1ccc(C(=O)/C=C/c2ccc(Cl)c(Cl)c2)c(OC)c1OC | 0.8 | 1.47 | 14.5 µM | 1.53
2 | CCc1ccc(/C=C/C(=O)c2ccc(OC)cc2OC)cc1 | 1.18 | 2.33 | 2.4 µM | 2.33
3 | O=C(/C=C/c1ccc(F)cc1F)c1ccc(O)cc1O | 1.23 | 1.73 | 16 µM | 1.78
